The source of these data is ChEMBL document CHEMBL1140068, “Computer based design, synthesis and biological evaluation of novel indole derivatives as HCV NS3-4A serine protease inhibitors” (Bioorg Med Chem, 2008).

The structures appear in SMILES notation. In brackets after ≈: the same amount, converted by molar mass.

Experiment [1] concerns Hepacivirus hominis. Briefly: Inhibition of HCV NS3 protease at 100 ug/ml. Put shortly:
(§1)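 Competitive displacement binding assay against HCV NS3-4A protease using the fluorogenic peptide substrate Ac-Asp-Glu-Asp(EDANS)-Glu-Glu-Abu-ψ. Fluorescence intensity was read, and percent inhibition was calculated from it.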

Experiment [2] concerns Hepacivirus hominis. Briefly: Inhibition of HCV NS3 protease at 50 ug/ml. Put shortly: as §1
The subject of experiment [3] is Hepacivirus hominis. In words: Inhibition of HCV NS3 protease at 10 ug/ml. The procedure, abridged: as §1
The nature of experiment [4]: Inhibition of HCV NS3 protease. On the set-up: species or system Hepacivirus hominis. The procedure, abridged:
as §1

Usually inhibition stands for the share of the control response that was lost under treatment. Low values mean a weak effect, high ones a strong effect. Usually IC50 stands for the midpoint of a concentration-inhibition curve. Turning to `O=C(CCC(=O)N[C@@H](Cc1ccc(O)cc1)C(=O)O)CC(c1ccc(C(F)(F)F)cc1)c1c[nH]c2ccc(Br)cc12` (stereo partly specified), the inhibition in the experiment on Hepacivirus hominis [1] was 82.9%; with Hepacivirus hominis [2], 54%; in the experiment on Hepacivirus hominis [3], 19.1%. In addition, the IC50 in experiment [4] worked out at 39.2 mg/L (≈ 62.1 µM).

As to `COc1ccc([C@@H](CC(=O)CCC(=O)N[C@@H](Cc2ccccc2)C(=O)O)c2c[nH]c3ccc(OC)cc23)cc1`, in experiment [4], the IC50 came to 36.5 mg/L (≈ 69 µM).

In the case of `COc1ccc2[nH]cc(C(CC(=O)CCC(=O)N[C@@H](Cc3c[nH]c4ccccc34)C(=O)O)c3ccc(C(F)(F)F)cc3)c2c1` (mixture of isomers), the inhibition stood at 76.9% in the experiment on Hepacivirus hominis [1] and 51.2% in the experiment with Hepacivirus hominis [2]. For the same molecule, the IC50 in experiment [4] was 47.9 mg/L.

In the case of `COc1ccc(C(CC(=O)CCC(=O)N[C@@H](Cc2c[nH]c3ccccc23)C(=O)O)c2c[nH]c3ccc(OC)cc23)cc1` (mixture of isomers), the inhibition in the experiment with Hepacivirus hominis [1] is 67.4%; in the experiment on Hepacivirus hominis [2], 54.4%. In addition, the 50% inhibitory concentration (IC50) in experiment [4] was 44.8 mg/L.

As for `COc1ccc(C(CC(=O)CCC(=O)N[C@@H](Cc2ccc(O)cc2)C(=O)O)c2c[nH]c3ccc(OC)cc23)cc1` (mixture of isomers), the inhibition in the experiment with Hepacivirus hominis [1] was 78.8%; in the experiment with Hepacivirus hominis [2] it was 69.9%; in the experiment on Hepacivirus hominis [3] it was 29.6%. The molecule further returned an IC50 in experiment [4] of 27.2 mg/L.

On to `COc1ccc(C(CC(=O)CCC(=O)N[C@@H](Cc2ccccc2)C(=O)O)c2c[nH]c3ccc(OC)cc23)cc1` (mixture of isomers), for which the inhibition came out at 85.7% in the experiment with Hepacivirus hominis [1], 84.4% with Hepacivirus hominis [2] and 43.7% in the experiment on Hepacivirus hominis [3]. In experiment [4], the IC50 worked out at 15 mg/L.

In the case of `COc1ccc2[nH]cc(C(CC(=O)CCC(=O)N[C@@H](Cc3ccccc3)C(=O)O)c3ccc(C(F)(F)F)cc3)c2c1` (mixture of isomers), the inhibition with Hepacivirus hominis [1] was 84.9%; in the experiment with Hepacivirus hominis [2] it was 67.2%; with Hepacivirus hominis [3] it was 48.5%. The molecule also registered an IC50 in experiment [4] of 13 mg/L.

On to `COc1ccc2[nH]cc(C(CC(=O)CCC(=O)N[C@@H](Cc3ccc(O)cc3)C(=O)O)c3ccc(C(F)(F)F)cc3)c2c1` (mixture of isomers), for which the inhibition in the experiment on Hepacivirus hominis [1] is 84.3%; in the experiment on Hepacivirus hominis [2], 57.1%; with Hepacivirus hominis [3], 35.2%. Further, the IC50 in experiment [4] worked out at 39 mg/L.

Take `COc1ccc(C(CC(=O)CCC(=O)N[C@@H](Cc2c[nH]c3ccccc23)C(=O)O)c2c[nH]c3ccc(Br)cc23)cc1` (mixture of isomers): the inhibition in the experiment with Hepacivirus hominis [1] was determined as 72.6%; in the experiment on Hepacivirus hominis [2], 54.8%. Further, the IC50 in experiment [4] was 44.1 mg/L.

Turning to `COc1ccc2[nH]cc(C(CC(=O)CCC(=O)N[C@@H](Cc3c[nH]cn3)C(=O)O)c3ccc(C(F)(F)F)cc3)c2c1` (mixture of isomers), the results for the inhibition in the experiment on Hepacivirus hominis [1], in the experiment on Hepacivirus hominis [2] and in the experiment on Hepacivirus hominis [3] were 77.6%, 62.5% and 23.5%, respectively. In addition, the IC50 in experiment [4] turned out to be 30.5 mg/L.

`COc1ccc(C(CC(=O)CCC(=O)N[C@@H](Cc2ccc(O)cc2)C(=O)O)c2c[nH]c3ccc(Br)cc23)cc1` (mixture of isomers): the figures for the inhibition in the experiment on Hepacivirus hominis [1] and in the experiment with Hepacivirus hominis [2] were 68.7% and 41.5%, respectively. In experiment [4], the IC50 is 63.3 mg/L.

For the molecule `COc1ccc(C(CC(=O)CCC(=O)N[C@@H](Cc2c[nH]cn2)C(=O)O)c2c[nH]c3ccc(OC)cc23)cc1` (mixture of isomers), the inhibition was 75.7% in the experiment with Hepacivirus hominis [1], 59.2% with Hepacivirus hominis [2] and 22.4% with Hepacivirus hominis [3]. The molecule also displayed an IC50 in experiment [4] of 31 mg/L.
